Data reported in ChEMBL document CHEMBL1135761, “Discovery of further pyrrolidine trans-lactams as inhibitors of human neutrophil elastase (HNE) with potential as development candidates and the crystal structure of HNE complexed with an inhibitor (GW475151)” (J Med Chem, 2002).

Assays:
[1] = Pharmacokinetic parameter Varea in dog was reported in Cassette dosage; type: ADME, organism-based, Canis lupus familiaris; details: in vivo, read-out: Varea
How it was run: (§1)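 Dog cassette: the set of compounds was given intravenously into the femoral vein to a beagle dog at 0.2 mg/kg body weight per compound. Jugular blood was sampled from 5 min to 24 h postdose. Plasma was prepared by solid phase extraction, then analysed by HPLC with single ion monitoring MS using 0.1% formic acid in water:methanol (70:30).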

[2] = Pharmacokinetic parameter Varea in dog was reported in Discrete dosage; type: ADME, organism-based, Canis lupus familiaris; details: in vivo, read-out: Varea
[3] = Half life time in dog was reported in Discrete dosage; type: ADME, organism-based, Canis lupus familiaris; details: in vivo
[4] = Half life time in dog was reported in cassette dosage; type: ADME, organism-based, Canis lupus familiaris; details: in vivo; how it was run: as §1
[5] = Pharmacokinetic parameter clearance in dog was reported in Cassette dosage; type: ADME, organism-based, Canis lupus familiaris; details: plasma, read-out: Clp; how it was run: as §1
[6] = Pharmacokinetic parameter clearance in dog was reported in Discrete dosage; type: ADME, organism-based, Canis lupus familiaris; details: plasma, read-out: Clp
[7] = pharmacokinetic parameter volume of distribution (Vd) was reported in dog after intravenous administration; type: ADME, organism-based, Canis lupus familiaris; details: in vivo, read-out: Vd area
[8] = Oral bioavailability in dog; type: ADME, organism-based, Canis lupus familiaris; details: in vivo
[9] = Oral bioavailability in rat; type: ADME, organism-based; details: in vivo
How it was run: (§2)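 Rats were dosed with the hydrochloride salt at 2 mg/kg intravenously and orally. Plasma pharmacokinetic parameters were derived from each route, and F was taken from the oral versus intravenous exposure. Some rat data were normalized from a 2.4 to a 2 mg/kg dose.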

[10] = Pharmacokinetic parameter Tmax was reported in dog after oral administration; type: ADME, organism-based, Canis lupus familiaris; details: in vivo
[11] = pharmacokinetic parameter volume of distribution (Vd) was reported in rat after intravenous administration; type: ADME, organism-based; details: in vivo, read-out: Vd area; how it was run: as §2
Canis familiaris [12] = assay: pharmacokinetic parameter area under the curve (AUC) was reported in dog after intravenous administration; type: ADME, organism-based, Canis lupus familiaris; details: in vivo
Canis familiaris [13] = assay: pharmacokinetic parameter area under the curve (AUC) was reported in dog after oral administration; type: ADME, organism-based, Canis lupus familiaris; details: in vivo
Rattus norvegicus [14] = assay: pharmacokinetic parameter area under the curve (AUC) was reported in rat after intravenous administration; type: ADME, organism-based; details: in vivo; how it was run: as §2
Rattus norvegicus [15] = assay: pharmacokinetic parameter area under the curve (AUC) was reported in rat after oral administration; type: ADME, organism-based; details: in vivo; how it was run: as §2
[16] = half life was reported in dog after intravenous administration; type: ADME, organism-based, Canis lupus familiaris; details: in vivo
[17] = half life was reported in dog after oral administration; type: ADME, organism-based, Canis lupus familiaris; details: in vivo
[18] = half life was reported in rat after intravenous administration; type: ADME, organism-based; details: in vivo; how it was run: as §2
[19] = half life was reported in rat after oral administration; type: ADME, organism-based; details: in vivo; how it was run: as §2
[20] = Pharmacokinetic parameter Cmax was reported after in dog oral administration; type: ADME, organism-based, Canis lupus familiaris; design: route oral; details: in vivo
[21] = Pharmacokinetic parameter Cmax was reported after in rat oral administration; type: ADME, organism-based; design: route oral; details: in vivo; how it was run: as §2
[22] = Pharmacokinetic parameter Tmax was reported in rat after oral administration; type: ADME, organism-based; details: in vivo; how it was run: as §2
Cathepsin G = molecular target: T1, Cathepsin G (Homo sapiens, UniProt P08311); assay: The compound was evaluated for its inhibitory activity against cathepsin G using selectivity assay
T1 sequence (P08311 whole entry): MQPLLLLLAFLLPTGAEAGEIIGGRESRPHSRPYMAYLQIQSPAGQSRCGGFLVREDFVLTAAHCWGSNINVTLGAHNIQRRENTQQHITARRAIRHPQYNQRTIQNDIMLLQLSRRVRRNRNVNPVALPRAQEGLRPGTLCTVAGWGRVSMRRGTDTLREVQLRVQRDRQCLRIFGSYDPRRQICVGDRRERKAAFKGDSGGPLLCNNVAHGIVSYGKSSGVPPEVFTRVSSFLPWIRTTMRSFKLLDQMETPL

Chymotrypsinogen A = Chymotrypsinogen A (Bos taurus, UniProt P00766); assay: The compound was evaluated for its inhibitory activity against Chymotrypsinogen using selectivity assay
How it was run: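 Selectivity counter-screen against chymotrypsin, run essentially per an earlier published protocol; inhibitor preincubated with enzyme for 15 min before activity read-out.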

Serine protease 1 = Serine protease 1 (Homo sapiens, UniProt P07477); assay: The compound was evaluated for its inhibitory activity against trypsin using selectivity assay
Sequence of Serine protease 1 (P07477 whole entry): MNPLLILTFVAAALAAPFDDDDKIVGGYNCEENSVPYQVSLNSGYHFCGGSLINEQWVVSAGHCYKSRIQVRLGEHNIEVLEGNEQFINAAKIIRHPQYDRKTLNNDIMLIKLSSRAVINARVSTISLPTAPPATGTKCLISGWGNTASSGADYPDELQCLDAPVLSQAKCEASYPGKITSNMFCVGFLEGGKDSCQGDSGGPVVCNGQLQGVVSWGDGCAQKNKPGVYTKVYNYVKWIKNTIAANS

[23] = Pharmacokinetic parameter Tmax was reported in rat after intravenous administration; type: ADME, organism-based; details: in vivo; how it was run: as §2
[24] = molecular target: T2, Neutrophil elastase (Homo sapiens) (UniProt P08246); details: Canis lupus familiaris; 2 mg/kg
T2 sequence (whole entry): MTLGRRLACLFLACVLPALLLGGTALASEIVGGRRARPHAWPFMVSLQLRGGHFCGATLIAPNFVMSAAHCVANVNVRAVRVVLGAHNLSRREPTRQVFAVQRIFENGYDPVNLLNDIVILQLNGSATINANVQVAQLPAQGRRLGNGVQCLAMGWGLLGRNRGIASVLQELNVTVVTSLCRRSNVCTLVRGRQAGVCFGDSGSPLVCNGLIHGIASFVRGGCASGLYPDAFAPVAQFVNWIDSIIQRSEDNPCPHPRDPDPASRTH

[25] = molecular target: T2, Neutrophil elastase (Homo sapiens); details: Canis lupus familiaris; Blood; 2 mg/kg
[26] = molecular target: T2, Neutrophil elastase (Homo sapiens)
[27] = molecular target: T2, Neutrophil elastase (Homo sapiens); details: Canis lupus familiaris; Blood; 2 mg/kg; remark: listed apart in the source
[28] = Pharmacokinetic parameter Tmax was reported in dog after intravenous administration; type: ADME, organism-based, Canis lupus familiaris; details: in vivo

Vd [1]	Vd [2]	half-life [3]	half-life [4]	clearance [5]	clearance [6]	Vd [7]	bioavailability [8]	bioavailability [9]	Tmax [10]	Vd [11]	AUC (Canis familiaris [12])	AUC (Canis familiaris [13])	AUC (Rattus norvegicus [14])	AUC (Rattus norvegicus [15])	half-life [16]	half-life [17]	half-life [18]	half-life [19]	Cmax [20]	Compound	other results
7.6 L/kg	3.5 L/kg	12 min	42 min	134 mL/min/kg	197 mL/min/kg	–	–	–	–	–	–	–	–	–	–	–	–	–	–	CCCN(C)Cc1ccc(C(=O)N2CCC3C2C(C(C)C)C(=O)N3S(C)(=O)=O)cc1 (stereo unspecified)	–
4.3 L/kg	3.8 L/kg	30 min	30 min	97 mL/min/kg	94 mL/min/kg	–	–	–	–	–	–	–	–	–	–	–	–	–	–	CC(C)C1C(=O)N(S(C)(=O)=O)C2CCN(C(=O)c3ccc(CNC4CC4)cc3)C12 (stereo unspecified)	–
6.6 L/kg	3.8 L/kg	12 min	30 min	161 mL/min/kg	220 mL/min/kg	–	–	–	–	–	–	–	–	–	–	–	–	–	–	CC(C)[C@@H]1C(=O)N(S(C)(=O)=O)[C@@H]2CCN(C(=O)c3ccc(CCN4CCCCC4)cc3)[C@H]21	–
–	–	–	–	–	–	1.9 L/kg	120%	43%	15 min	5 L/kg	220 ng·h/mL	147 ng·h/mL	148 ng·h/mL	64 ng·h/mL	24 min	24 min	18 min	24 min	205 ng/mL	CC(C)[C@@H]1C(=O)N(S(C)(=O)=O)[C@@H]2CCN(C(=O)c3cnc(CNC4CC4)cn3)[C@H]21.Cl	Cmax [21]: 135 ng/mL; Tmax [22]: 15 min; IC50 (Cathepsin G): > 100 µM; IC50 (Chymotrypsinogen A): 0.54 µM; IC50 (Serine protease 1): > 100 µM; Tmax [23]: 1.8 min; inhibition [24]: 92%; inhibition [25]: 99%; k on [26]: 252000 M⁻¹ s⁻¹
2.9 L/kg	–	–	42 min	46 mL/min/kg	–	–	–	–	–	–	–	–	–	–	–	–	–	–	–	CC(C)C1C(=O)N(S(C)(=O)=O)C2CCN(C(=O)c3ccc(CNC4CC4)nc3)C12 (stereo unspecified)	–
4.4 L/kg	–	–	18 min	176 mL/min/kg	–	–	–	–	–	–	–	–	–	–	–	–	–	–	–	CC(C)[C@@H]1C(=O)N(S(C)(=O)=O)[C@@H]2CCN(C(=O)c3ccc(CN(C)C(C)C)c(Br)c3)[C@H]21	–

Continued, compound first:

Compound	Vd [1]	Vd [2]	half-life [3]	half-life [4]	clearance [5]	clearance [6]	Vd [7]	bioavailability [8]	bioavailability [9]	Tmax [10]	Vd [11]	AUC (Canis familiaris [12])	AUC (Canis familiaris [13])	AUC (Rattus norvegicus [14])	AUC (Rattus norvegicus [15])	half-life [16]	half-life [17]	half-life [18]	half-life [19]	Cmax [20]	other results
CC(C)[C@@H]1C(=O)N(S(C)(=O)=O)[C@@H]2CCN(C(=O)/C=C/CN3CCCCC3)[C@H]21.Cl	–	–	–	–	–	–	3.5 L/kg	100%	60%	42 min	7.5 L/kg	405 ng·h/mL	430 ng·h/mL	424 ng·h/mL	263 ng·h/mL	90 min	96 min	66 min	48 min	152 ng/mL	Cmax [21]: 232 ng/mL; Tmax [22]: 30 min; IC50 (Cathepsin G): > 100 µM; IC50 (Serine protease 1): > 100 µM; Tmax [23]: 3 min; inhibition [24]: 97%; inhibition [27]: 100%; k on [26]: 6630 M⁻¹ s⁻¹
CC(C)[C@@H]1C(=O)N(S(C)(=O)=O)[C@@H]2CCN(C(=O)/C=C/CNC3CC3)[C@H]21	2.5 L/kg	2.9 L/kg	54 min	60 min	28 mL/min/kg	40 mL/min/kg	–	–	–	–	–	–	–	–	–	–	–	–	–	–	–
CC(C)C1C(=O)N(S(C)(=O)=O)C2CCN(C(=O)c3csc(CN4CCCC4)n3)C12 (stereo unspecified)	4.8 L/kg	–	–	60 min	53 mL/min/kg	–	–	–	–	–	–	–	–	–	–	–	–	–	–	–	–
CC(C)[C@@H]1C(=O)N(S(C)(=O)=O)[C@@H]2CCN(C(=O)C3CN(CC(C)(C)C)C3)[C@H]21.Cl	–	–	–	–	–	–	3.5 L/kg	90%	45%	54 min	4.9 L/kg	488 ng·h/mL	417 ng·h/mL	482 ng·h/mL	217 ng·h/mL	108 min	126 min	48 min	72 min	130 ng/mL	Cmax [21]: 142 ng/mL; Tmax [22]: 45 min; IC50 (Cathepsin G): > 100 µM; IC50 (Chymotrypsinogen A): 31 µM; IC50 (Serine protease 1): > 100 µM; Tmax [23]: 1.8 min; inhibition [24]: 92%; inhibition [25]: 99%; k on [26]: 6310 M⁻¹ s⁻¹
CC(C)C1C(=O)N(S(C)(=O)=O)C2CCN(C(=O)/C=C/CN3CCCCC3)C12 (stereo unspecified)	3.3 L/kg	2.7 L/kg	108 min	120 min	20 mL/min/kg	19 mL/min/kg	–	–	–	–	–	–	–	–	–	–	–	–	–	–	–
CC(C)[C@@H]1C(=O)N(S(C)(=O)=O)[C@@H]2CCN(C(=O)c3coc(CN4CCCC4)n3)[C@H]21.Cl	–	–	–	–	–	–	3.4 L/kg	100%	24%	30 min	2.6 L/kg	286 ng·h/mL	308 ng·h/mL	392 ng·h/mL	93 ng·h/mL	60 min	84 min	24 min	78 min	138 ng/mL	Tmax [28]: 1.8 min; Cmax [21]: 147 ng/mL; Tmax [22]: 15 min; IC50 (Cathepsin G): > 100 µM; IC50 (Chymotrypsinogen A): 3 µM; IC50 (Serine protease 1): > 100 µM; Tmax [23]: 1.8 min; inhibition [24]: 100%; inhibition [25]: 100%; k on [26]: 30500 M⁻¹ s⁻¹
